Laboratory results taken from ChEMBL document CHEMBL3525900, “Pharmacokinetics, distribution, and metabolism of [14C]sunitinib in rats, monkeys, and humans” (Drug Metab Dispos, 2012).

Legend:
Settings in all cases: in vivo
[1] = Drug excretion in feces of male Sprague-Dawley rat treated with [14C]sunitinib at 15 mg/kg, po administered as single dose by liquid scintillation counting; type: ADME, organism-based; set-up: dose 15 mg/kg, dosed compound name [14C]Sunitinib, route oral
How it was run: (§1)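 Female and male rats given one oral gavage dose, 15 mg/kg free base equivalents (50 µCi/kg). Urine and feces collected on dry ice, protected from light, over 0-4, 4-8 and 8-24 h, then daily to 72 h. Urine aliquots counted by liquid scintillation; homogenized feces combusted in oxygen before counting. Counts 5 min, external quench correction.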

[2] = Drug excretion in feces of female Sprague-Dawley rat treated with [14C]sunitinib at 5 mg/kg, iv administered as single dose by liquid scintillation counting; type: ADME, organism-based; set-up: dose 5 mg/kg, dosed compound name [14C]Sunitinib, route intravenous
How it was run: (§2)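 Five female rats given a single tail-vein bolus of [14C]sunitinib L-malate, 5 mg/kg free base equivalents (50 µCi/kg). Urine and feces collected over 0-72 h into dry-ice cooled containers. Urine counted directly by liquid scintillation; feces homogenized and combusted in oxygen before counting. Expired air also monitored.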

[3] = Drug excretion in feces of female Sprague-Dawley rat treated with [14C]sunitinib at 15 mg/kg, po administered as single dose by liquid scintillation counting; type: ADME, organism-based; set-up: dose 15 mg/kg, dosed compound name [14C]Sunitinib, route oral; how it was run: as §1
[4] = Drug excretion in feces of female cynomolgus monkey treated with [14C]sunitinib at 6 mg/kg, po administered as single dose by liquid scintillation counting; type: ADME, organism-based, Macaca fascicularis; set-up: dose 6 mg/kg, dosed compound name [14C]Sunitinib, route oral
How it was run: (§3)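 Cynomolgus monkeys given one oral gavage dose of [14C]sunitinib L-malate, 6 mg/kg (37 µCi/kg). Urine collected at 0-4, 4-8 and 8-24 h, feces at 0-8 and 8-24 h, then both daily to 14 days; samples stored at -80 °C. Duplicate urine aliquots counted by liquid scintillation; homogenized feces combusted before counting.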

[5] = Drug excretion in feces of male cynomolgus monkey treated with [14C]sunitinib at 6 mg/kg, po administered as single dose by liquid scintillation counting; type: ADME, organism-based, Macaca fascicularis; set-up: dose 6 mg/kg, dosed compound name [14C]Sunitinib, route oral; how it was run: as §3
[6] = Drug excretion in feces of human treated with [14C]sunitinib at 50 mg, po administered as single dose by liquid scintillation counting
[7] = Drug excretion in urine of female Sprague-Dawley rat treated with [14C]sunitinib at 5 mg/kg, iv administered as single dose by liquid scintillation counting; type: ADME, organism-based; set-up: dose 5 mg/kg, dosed compound name [14C]Sunitinib, route intravenous; how it was run: as §2
[8] = Drug excretion in urine of female cynomolgus monkey treated with [14C]sunitinib at 6 mg/kg, po administered as single dose by liquid scintillation counting; type: ADME, organism-based, Macaca fascicularis; set-up: dose 6 mg/kg, dosed compound name [14C]Sunitinib, route oral; how it was run: as §3
[9] = Drug excretion in urine of female Sprague-Dawley rat treated with [14C]sunitinib at 15 mg/kg, po administered as single dose by liquid scintillation counting; type: ADME, organism-based; set-up: dose 15 mg/kg, dosed compound name [14C]Sunitinib, route oral; how it was run: as §1
[10] = Drug excretion in urine of male Sprague-Dawley rat treated with [14C]sunitinib at 15 mg/kg, po administered as single dose by liquid scintillation counting; type: ADME, organism-based; set-up: dose 15 mg/kg, dosed compound name [14C]Sunitinib, route oral; how it was run: as §1
[11] = Drug excretion in urine of human treated with [14C]sunitinib at 50 mg, po administered as single dose by liquid scintillation counting
[12] = Drug excretion in urine of male cynomolgus monkey treated with [14C]sunitinib at 6 mg/kg, po administered as single dose by liquid scintillation counting; type: ADME, organism-based, Macaca fascicularis; set-up: dose 6 mg/kg, dosed compound name [14C]Sunitinib, route oral; how it was run: as §3

Compound recovery [1] [%] | Compound recovery [2] [%] | Compound recovery [3] [%] | Compound recovery [4] [%] | Compound recovery [5] [%] | Compound recovery [6] | Compound recovery [7] [%] | Compound recovery [8] [%] | Compound recovery [9] [%] | Compound recovery [10] [%] | Compound recovery [11] | Compound recovery [12] [%] | SMILES
4.3 | 6.1 | 3.5 | 5.9 | 6.3 | – | – | – | – | – | – | – | CCN(CC)CCNC(=O)c1c(C)[nH]c(/C=C2\C(=O)Nc3ccc(O)cc32)c1C
– | 1.1 | 1.7 | 0.8 | 1 | metabolite_not_detected | – | – | – | – | – | – | Cc1[nH]c(/C=C2\C(=O)Nc3ccc(F)cc32)c(C)c1C(=O)NCCN
– | – | – | 2.6 | 3.2 | – | 0.7 | 0.2 | 1.5 | 0.3 | metabolite_not_detected | < 0.1 | CC[N+]([O-])(CC)CCNC(=O)c1c(C)[nH]c(/C=C2\C(=O)Nc3ccc(F)cc32)c1C
– | – | – | 0.8 | 1 | metabolite_not_detected | – | – | – | – | – | – | CCNCC(O)NC(=O)c1c(C)[nH]c(/C=C2\C(=O)Nc3ccc(F)cc32)c1C (stereo unspecified)
